# Source: ChEMBL document CHEMBL3351316, “Scaffold hopping approach on the route to selective tankyrase inhibitors” (Eur J Med Chem, 2014)
# Active and inactive are the calls of the source. The rule behind the calls is not given here.
# What was measured:
# [1] = target: Poly [ADP-ribose] polymerase 2 (Homo sapiens) (UniProt Q9UGN5); assay: Inhibition of human recombinant PARP2 incubated for 1 hr using histone substrate at 10 uM by luminescence based assay
# How it was run: (§1)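 Recombinant PARP enzyme reactions were run in duplicate for 1 h at rt on histone-coated plates in Tris·HCl pH 8.0 buffer with NAD+, biotinylated NAD+ and activated DNA. Detection used streptavidin-HRP for 30 min at rt, then a chemiluminescent developer. % inhibition = 100 − % activity, scaled between the no-compound (100%) and no-enzyme (0%) signals.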
# [2] = target: Poly [ADP-ribose] polymerase 2 (Homo sapiens) (UniProt Q9UGN5); assay: Inhibition of human recombinant PARP2 incubated for 1 hr using histone substrate at 1 uM by luminescence based assay; how it was run: as §1
# [3] = target: T1, Protein mono-ADP-ribosyltransferase PARP10 (Homo sapiens) (UniProt Q53GL7); assay: Inhibition of human recombinant PARP10 at 10 uM incubated for 1 hr using NAD+, biotinylated NAD+ and activated DNA by luminescence based assay; how it was run: as §1
# T1 sequence (whole entry): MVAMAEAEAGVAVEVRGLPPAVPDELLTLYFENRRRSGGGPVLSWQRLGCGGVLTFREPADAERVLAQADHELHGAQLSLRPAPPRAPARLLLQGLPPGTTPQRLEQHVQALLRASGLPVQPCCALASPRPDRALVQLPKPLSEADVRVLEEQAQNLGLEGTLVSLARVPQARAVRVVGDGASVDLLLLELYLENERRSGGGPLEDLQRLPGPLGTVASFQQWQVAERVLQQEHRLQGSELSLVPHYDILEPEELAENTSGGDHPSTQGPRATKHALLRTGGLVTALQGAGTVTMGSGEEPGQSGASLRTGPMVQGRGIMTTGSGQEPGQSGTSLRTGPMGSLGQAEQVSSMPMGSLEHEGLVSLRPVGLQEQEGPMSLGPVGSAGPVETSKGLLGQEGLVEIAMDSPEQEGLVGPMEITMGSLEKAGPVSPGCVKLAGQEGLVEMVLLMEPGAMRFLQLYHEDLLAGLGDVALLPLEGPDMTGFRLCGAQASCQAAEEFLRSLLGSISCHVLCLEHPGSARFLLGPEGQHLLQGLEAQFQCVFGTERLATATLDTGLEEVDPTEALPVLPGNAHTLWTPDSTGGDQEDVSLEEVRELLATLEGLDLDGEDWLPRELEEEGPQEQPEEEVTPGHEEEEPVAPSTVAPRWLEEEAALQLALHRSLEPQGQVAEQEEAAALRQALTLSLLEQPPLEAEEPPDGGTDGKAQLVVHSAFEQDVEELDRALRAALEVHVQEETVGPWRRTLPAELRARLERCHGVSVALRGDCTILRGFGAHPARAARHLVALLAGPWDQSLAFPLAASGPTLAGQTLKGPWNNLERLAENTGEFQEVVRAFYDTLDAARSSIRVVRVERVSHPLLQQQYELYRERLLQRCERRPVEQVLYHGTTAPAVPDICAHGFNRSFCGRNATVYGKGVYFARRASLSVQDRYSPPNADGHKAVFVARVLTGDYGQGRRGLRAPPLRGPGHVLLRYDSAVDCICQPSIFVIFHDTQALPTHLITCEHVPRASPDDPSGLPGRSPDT
# [4] = tested on: RKO; assay: Growth inhibition of Wnt-negative human RKO cells at 1 uM to 10 uM; type: functional, cell-based
# [5] = Lipophilicity, log D of the compound at pH 7.4; type: physicochemical; conditions: buffer
# [6] = target: T2, Protein mono-ADP-ribosyltransferase PARP12 (Homo sapiens) (UniProt Q9H0J9); assay: Inhibition of human recombinant PARP12 at 10 uM incubated for 1 hr using NAD+, biotinylated NAD+ and activated DNA by luminescence based assay; how it was run: as §1
# T2 sequence (whole entry): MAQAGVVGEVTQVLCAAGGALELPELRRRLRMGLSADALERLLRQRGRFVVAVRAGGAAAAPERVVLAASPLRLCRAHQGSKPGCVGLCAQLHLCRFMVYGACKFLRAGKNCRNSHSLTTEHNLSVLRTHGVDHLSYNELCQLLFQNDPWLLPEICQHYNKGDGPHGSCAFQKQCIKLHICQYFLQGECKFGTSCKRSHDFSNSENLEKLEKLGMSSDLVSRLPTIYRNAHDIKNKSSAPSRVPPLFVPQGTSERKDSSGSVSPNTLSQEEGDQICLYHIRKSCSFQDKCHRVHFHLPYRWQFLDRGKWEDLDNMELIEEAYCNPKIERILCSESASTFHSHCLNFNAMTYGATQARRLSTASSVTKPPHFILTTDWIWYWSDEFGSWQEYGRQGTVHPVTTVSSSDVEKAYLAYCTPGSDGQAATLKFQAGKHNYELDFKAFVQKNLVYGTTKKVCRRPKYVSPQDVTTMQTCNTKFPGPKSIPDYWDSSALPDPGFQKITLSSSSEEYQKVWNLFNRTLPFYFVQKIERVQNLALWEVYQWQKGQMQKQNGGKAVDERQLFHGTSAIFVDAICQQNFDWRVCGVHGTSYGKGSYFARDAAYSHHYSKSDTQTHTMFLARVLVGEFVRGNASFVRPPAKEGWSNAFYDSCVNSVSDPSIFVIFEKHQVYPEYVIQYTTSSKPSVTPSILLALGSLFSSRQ
# Poly [ADP-ribose] polymerase 2 (Homo sapiens), sequence (Q9UGN5 whole entry): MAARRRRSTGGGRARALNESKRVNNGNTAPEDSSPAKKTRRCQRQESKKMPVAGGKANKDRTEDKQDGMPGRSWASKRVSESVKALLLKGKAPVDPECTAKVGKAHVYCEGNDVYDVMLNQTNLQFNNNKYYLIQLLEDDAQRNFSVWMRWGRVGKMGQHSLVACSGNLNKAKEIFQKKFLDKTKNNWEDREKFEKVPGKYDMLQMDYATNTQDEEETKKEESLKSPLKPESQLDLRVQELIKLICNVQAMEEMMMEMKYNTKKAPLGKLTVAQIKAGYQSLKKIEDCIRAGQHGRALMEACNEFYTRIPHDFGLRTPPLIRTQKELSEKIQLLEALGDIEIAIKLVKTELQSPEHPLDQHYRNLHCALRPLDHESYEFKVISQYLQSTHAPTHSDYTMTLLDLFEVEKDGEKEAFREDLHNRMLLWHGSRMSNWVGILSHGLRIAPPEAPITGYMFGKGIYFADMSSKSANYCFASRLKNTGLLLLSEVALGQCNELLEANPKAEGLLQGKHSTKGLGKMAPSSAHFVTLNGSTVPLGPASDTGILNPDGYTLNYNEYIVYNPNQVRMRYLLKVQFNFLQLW
smiles,measurement,setting,value
CC(C)(C)c1ccc(-c2nc3c(sc4ccccc43)c(=O)[nH]2)cc1,inhibition,[1],0%
same,inhibition,[2],4%
same,inhibition,[3],3%
same,growth inhibition (GI),[4],inactive
same,logD,[5],5.16
same,inhibition,[6],14%
